The nature of data set [1]: Half life of the compound. The format is physicochemical.
The nature of data set [2]: Lipophilicity, log D of the compound at pH 4. The format is physicochemical. To be noted: buffer.
Data set [3] in a line: Half life human plasma by radio-HPLC and radio-TLC analysis. Type of data set: ADME, cell-free. In a few lines: (§1)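 The 18F-labelled compound was incubated in human plasma at 37 °C and monitored by radio-HPLC and radio-TLC for at least 120 min. The intact fraction and the half-life were obtained from this time course.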
A short description of data set [4]: Half life of the compound in saline at pH 5.5 by radio-HPLC and radio-TLC analysis. Type of data set: physicochemical. A digest of the protocol: (§2)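 Aqueous saline (pH 5.5) samples of the 18F compound were analysed by radio-HPLC and radio-TLC at 5, 15, 30, 60 and 120 min to follow hydrolysis of the Si–F bond. Hydrolysis was followed up to 180 min. Half-life was taken from the decay of intact tracer.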

The test system of a further data set is Intestine. Briefly: Biodistribution in Wistar rat intestine at 10 MBq after 90 mins by PET analysis. The format is ADME, organism-based. To be noted: in vivo, 1.5 h.
Data set [5] can be described thus: Lipophilicity, log D of the compound at pH 7.4. Type of data set: physicochemical. To be noted: buffer.
The species named for data set [6] is Rattus norvegicus. As to the kind of experiment: Biodistribution in Wistar rat bladder at 10 MBq after 90 mins by PET analysis. Type of data set: ADME, organism-based, Urinary bladder/Urine. As to conditions: in vivo, 1.5 h.
For another data set, the system named is Liver. Briefly: Biodistribution in Wistar rat liver at 10 MBq after 90 mins by PET analysis. Type of data set: ADME, organism-based. To be noted: in vivo, 1.5 h.
The nature of data set [7]: Chemical stability of the compound in saline after 180 mins at pH 5.5 by radio-HPLC and radio-TLC analysis. Type of data set: physicochemical. To be noted: buffer, pH 5.5, 3 h. A digest of the protocol: as §2
For another data set, the system named is Heart. Briefly: Biodistribution in Wistar rat heart at 10 MBq after 90 mins by PET analysis. Type of data set: ADME, organism-based. To be noted: in vivo, 1.5 h.
Data set [8] in a line: Drug degradation in water at pH 7.4 by radio-HPLC and radio-TLC analysis. The format is physicochemical. As to conditions: read-out: Drug degradation. A digest of the protocol: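 Decomposition of the 18F compound in water at pH 7.4 was followed by radio-HPLC and radio-TLC, read after 120 min.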
Data set [9] in a line: Metabolic stability in human plasma assessed as compound remaining after 2 hrs by radio-HPLC and radio-TLC analysis. The format is ADME, cell-free. To be noted: read-out: Stability. A digest of the protocol: as §1
Data set [10] is filed under the species Rattus norvegicus. As to the kind of experiment: Biodistribution in Wistar rat femur bone at 10 MBq after 90 mins by PET analysis. The format is ADME, organism-based, Bone element. To be noted: in vivo, 1.5 h.
Data set [11] can be described thus: Chemical stability of the compound in saline after 2 hrs at pH 5.5 by radio-HPLC and radio-TLC analysis. The format is physicochemical. As to conditions: read-out: Stability. In a few lines: as §2
In the next data set the test system is Muscle tissue. As to the kind of experiment: Biodistribution in Wistar rat muscle at 10 MBq after 90 mins by PET analysis. Type of data set: ADME, organism-based. To be noted: in vivo, 1.5 h.
Data set [12] is described as follows: Octanol-water partition coefficient, log P of the compound. Type of data set: physicochemical. A digest of the protocol: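 LogP was calculated as clogP with ChemDraw 11.0.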

Molecules are shown by their SMILES.

In the case of `O=[N+]([O-])c1nccn1CCC[Si]([18F])(c1cccc2ccccc12)c1cccc2ccccc12`, in data set [1], the half-life turned out to be 2.17 h.

In turn, `O=C(Cn1ccnc1[N+](=O)[O-])NCCC[Si]([18F])(c1cccc2ccccc12)c1cccc2ccccc12` had a logD in [2] of 0.12. Moreover, the half-life in data set [3] is below 5 min; in [4], 1 h.

In the case of `O=[N+]([O-])c1nccn1CCOCCOCc1cn(CCC[Si]([18F])(c2cccc3ccccc23)c2cccc3ccccc23)nn1`, the half-life in [3] was below 5 min; in data set [4], 1 h.

For the compound `CC(C)(C)[Si]([18F])(c1cccc(C(=O)NCCn2ccnc2[N+](=O)[O-])c1)C(C)(C)C`, the SUV is 6.5% in the data set on Intestine; 9.5% in the data set filed under Rattus norvegicus [6]; 7.3% with Liver; 0.5% in the data set on Heart; 2.8% in the data set filed under Rattus norvegicus [10]; 0.3% in the data set with Muscle tissue. This compound also registered a logD in data set [5] of 2.12. Also, in data set [7], the Stability entry is “Stable”. Further, the degraded in data set [8] is below 10%. In addition, the remaining at 2 h amounted to 85% in [9] and 100% in data set [11].

In turn, `O=C(Cn1ccnc1[N+](=O)[O-])NCC(F)(F)C(F)(F)F` came in with a P in data set [12] of 5.7.

Source of the values: ChEMBL document CHEMBL2390899, “Synthesis of new 18F-radiolabeled silicon-based nitroimidazole compounds” (Bioorg Med Chem, 2013).
